Screening data (PubChem)
A selection: hits, their analogues and other compounds. The true share with any hit is near 2.6%.
Platelet DG rel: modulates dense granule release in human platelets. human platelet-rich plasma, SFLLRN dense granule ATP release, luminescence. inhibition, %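 (compounds screened at 7.5 µM in platelet-rich plasma)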. 0.22% of 300,000 active;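 active = mean replicate score, as percent of positive control, at or above 50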
SENP7 block: blocks the human protease SENP7; Q9BQF6; recombinant SENP7, Z-RLRGG-aminoluciferin luminescence, 40 min; 1.5% of 330,000 active; inhibition, % at 5 µM;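 active = inhibition above about 50% at the single test dose, limit read from the data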
SENP1 FRET inh: SENP1 (human) catalytic domain inhibition | recombinant SENP1 catalytic domain, CyPet-SUMO1-YPet FRET cleavage | inhibition, % at 10 µM | AID 624204 | 0.21% of 360,000 active | Q9P0U3;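 active = inhibition at least 30% at 10 µM, raw YFP signal under a set limit, fluorescence ratio 0.5 to 1.5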
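material = recombinant human SENP1 catalytic domain, His6-tagged | quantity = 20 pM enzyme | reagent = 25 nM SUMO1 FRET substrate | compound dosing = 10 µM single point, 0.5% DMSO | timing = 50 min enzyme reaction, room temperature, light-protected | detection = FRET, CFP and YFP emission | control set = no-enzyme low, enzyme-DMSO high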
SENP8 block-1: blocks human SENP8 cleavage of Nedd8 substrate. Q96LD8. recombinant SENP8, Nedd8 substrate fluorescence. inhibition, % at 20 µM. 0.64% of 360,000 active. AID 602440; in the data active = inhibition mostly above about 40%, no sharp cut-off; inactive = mostly below about 27%
SENP6 inh: inhibitors of human SENP6 protease. Q9GZR1. Recombinant SENP6 catalytic domain, aminoluciferin luminescence. inhibition, % at 10 µM. 1.8% of 330,000 active;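 active = inhibition above about 50% at the single tested dose, limit read from the data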
Target sequence (Q9GZR1 628-1112 limits assumed): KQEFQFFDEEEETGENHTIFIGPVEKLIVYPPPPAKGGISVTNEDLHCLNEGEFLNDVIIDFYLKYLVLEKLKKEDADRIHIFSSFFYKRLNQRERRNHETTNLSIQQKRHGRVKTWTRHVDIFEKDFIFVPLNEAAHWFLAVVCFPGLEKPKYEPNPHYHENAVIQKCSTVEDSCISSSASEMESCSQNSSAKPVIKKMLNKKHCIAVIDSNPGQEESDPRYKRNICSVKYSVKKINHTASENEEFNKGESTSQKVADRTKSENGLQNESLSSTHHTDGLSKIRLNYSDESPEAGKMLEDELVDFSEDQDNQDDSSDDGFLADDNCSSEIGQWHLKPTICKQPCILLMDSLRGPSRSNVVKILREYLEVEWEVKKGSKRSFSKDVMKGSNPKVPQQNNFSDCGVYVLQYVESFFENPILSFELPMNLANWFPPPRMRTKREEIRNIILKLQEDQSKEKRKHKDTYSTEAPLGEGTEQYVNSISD
SENP8 block-2: inhibitors of human SENP8 protease; inhibition, % at 10 µM; purified SENP8, Z-RLRGG-aminoluciferin cleavage, luminescence; Q96LD8; 1.2% of 330,000 active; AID 2540; in the data active = inhibition above about 50%
SENP8 conf-1: confirmation of human SENP8 protease inhibitors; shares compounds with SENP7 block; Recombinant SENP8, Z-RLRGG-aminoluciferin luminescence, 60 min; inhibition, % at 12.5 µM; 40% of 6,200 active;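 active = mean inhibition across replicates above about 50%, limit read from the data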
SENP6 confirm: confirmation of human SENP6 protease inhibitors; shares compounds with SENP7 block; recombinant SENP6, Z-RLRGG-aminoluciferin luminescence; inhibition, % at 12.5 µM; 58% of 6,200 active; AID 488915
SENP7 conf: confirmation of human SENP7 protease inhibitors | 69% of 6,200 active | inhibition, % at 12.5 µM | recombinant SENP7, Z-RLRGG-aminoluciferin luminescence, 40 min | shares compounds with SENP7 block | AID 488917
Casp3 SENP sel: caspase-3 inhibition (SENP selectivity assay). 60% of 6,200 active. inhibition, % at 12.5 µM. AID 488918. shares compounds with SENP7 block. purified caspase-3, Z-DEVD-aminoluciferin luminescence, 60 min;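 active = mean inhibition above about 50%, limit read from the data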
Target sequence (P42574 28-227 limits assumed): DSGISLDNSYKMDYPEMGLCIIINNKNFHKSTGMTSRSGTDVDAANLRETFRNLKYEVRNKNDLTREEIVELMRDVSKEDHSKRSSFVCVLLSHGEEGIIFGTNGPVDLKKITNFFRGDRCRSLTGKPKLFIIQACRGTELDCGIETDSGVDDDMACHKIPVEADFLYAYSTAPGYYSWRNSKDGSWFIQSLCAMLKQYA
SENP luc ctr: counter-screen for SENP inhibitors: luminescence interference | shares compounds with SENP7 block | Pre-incubated SENP8/Z-RLRGG-aminoluciferin, luciferase luminescence interference | inhibition, % at 12.5 µM | 39% of 6,200 active;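 active = mean inhibition above about 50% when retested at one dose, limit read from the data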
SENP8 conf-2: confirmation of human SENP8 protease inhibitors | shares compounds with SENP8 block-1 | purified SENP8, Nedd8-AMC/pro-Nedd8 cleavage fluorescence, 30 min | inhibition, % at 25 µM | 15% of 1,400 active; in the data active = inhibition mostly above about 39%, no sharp cut-off; inactive = mostly below about 34%
A number is an active result; - = inactive; . = no result given.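 The calls were made as follows, unless noted: active = mean inhibition above about 50% in the one-dose retest (limit read from the data); inactive = the rest.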

SMILES	Platelet DG rel	SENP7 block	SENP1 FRET inh	SENP8 block-1	SENP6 inh	SENP8 block-2	SENP8 conf-1	SENP6 confirm	SENP7 conf	Casp3 SENP sel	SENP luc ctr	others
O=C(c1c[nH]cc1-c1ccccc1)c1cccc2ccccc12	-	-	-	46.5	-	-	.	.	.	.	.	SENP8 conf-2=-
Fc1cccc(F)c1-c1nc(-c2ccc(Cl)cc2)no1	-	61.2	-	-	71.2	65.0	-	65.9	63.4	-	-
COC1=CC(=O)OC(CCc2ccc3c(c2)OCO3)C1 (stereo not given)	.	.	-	40.1	.	.	.	.	.	.	.	SENP8 conf-2=-
CCCCn1c(N)c(C(=O)OCCOC)c2nc3ccccc3nc21	-	-	-	-	-	-	.	.	.	.	.
CCCCCCn1c(N)c(C(=O)NCCN2CCOCC2)c2nc3ccccc3nc21	-	-	-	-	-	-	.	.	.	.	.
CCn1nc(-c2cccs2)nc2c(=O)n(C)c(=O)nc1-2	.	.	44.4	80.5	.	.	.	.	.	.	.
Cc1nc(Cl)sc1C(=O)Nc1ccc2ccccc2c1	-	-	-	-	54.9	-	-	-	74.7	-	-
CCNCC(O)c1cccc(O)c1 (stereo not given)	-	-	-	-	-	-	.	.	.	.	.
CN1CCN(c2ccc([N+](=O)[O-])cc2Cl)CC1	-	-	-	-	-	-	.	.	.	.	.
COC1=CC=C2[C@H]3Cc4ccc(OC)c5c4[C@@]2(CCN3C)[C@H]1O5	-	-	-	-	-	-	.	.	.	.	.
Cc1cccc(N=C2c3cc([N+](=O)[O-])ccc3-c3c2cc([N+](=O)[O-])cc3[N+](=O)[O-])c1	.	.	-	94.2	.	.	.	.	.	.	.	SENP8 conf-2=-
CCCCn1c(NS(=O)(=O)c2ccc(C)cc2)c(C(=O)OCC)c2nc3ccccc3nc21	-	-	-	-	92.8	62.1	-	-	-	-	-
Cc1ccc2c(c1N)C(=O)c1ccccc1C2=O	.	62.2	53.5	-	65.5	62.6	-	-	50.3	-	-
CCCCNC(=O)c1c(N)n(Cc2ccc3c(c2)OCO3)c2nc3ccccc3nc12	-	61.9	-	-	94.3	89.2	-	-	-	-	-
CC1=CC(=C2C(=O)NC(=S)NC2=O)C=C(C(F)(F)F)N1C	-	-	-	-	-	-	.	.	.	.	.
Cn1c(O)c(C=NCCCCCCCCCCC(=O)O)c(=O)n(C)c1=O	-	-	-	-	-	-	.	.	.	.	.
COc1ccc(-c2nc3ccccc3c(=O)o2)cc1	-	89.5	-	-	81.2	-	62.8	-	74.9	53.9	-
N/C(=N\[N+](=O)[O-])N/N=C/c1ccc(O)cc1	-	79.1	-	-	92.4	67.5	77.9	75.2	90.7	91.8	80.9
O=[N+]([O-])c1ccc(NC2CCN(Cc3ccccc3)CC2)c2ccncc12	-	-	-	40.2	65.5	-	-	-	-	-	-	SENP8 conf-2=-
O=[N+]([O-])c1ccc(NCCO)c2ncccc12	-	-	-	-	-	-	.	.	.	.	.
O=[N+]([O-])c1ccc(N2CCCC2)c2ccncc12	-	-	-	52.8	59.6	-	-	-	-	-	-	SENP8 conf-2=-
CCCCC1(CCCC)C(=O)NC(=Nc2cccc(C)c2)NC1=O	-	-	-	-	-	-	.	.	.	.	.
CCCCCn1c(N)c(C(=O)NCCN2CCOCC2)c2nc3ccccc3nc21	-	-	-	-	-	-	.	.	.	.	.
COC(=O)Cn1cc(C=C2C(=O)NC(=O)NC2=O)c2ccccc21	-	-	-	-	-	-	.	.	.	.	.
COc1c(C=C2C(=O)NC(=O)NC2=O)c(CCN(C)C(=O)c2ccccc2)cc2c1OCO2	-	-	-	44.1	-	-	.	.	.	.	.
SMILES	Platelet DG rel	SENP7 block	SENP1 FRET inh	SENP8 block-1	SENP6 inh	SENP8 block-2	SENP8 conf-1	SENP6 confirm	SENP7 conf	Casp3 SENP sel	SENP luc ctr	others
CCOC(=O)c1c(N)n(Cc2ccco2)c2nc3ccccc3nc12	.	-	-	-	-	-	.	.	.	.	.
COc1ccc(-n2c(/C=C/c3ccc(O)cc3)nc3ccccc3c2=O)cc1	-	-	-	-	-	-	.	.	.	.	.
CC1CN(c2ccc([N+](=O)[O-])cc2Cl)CCN1 (stereo not given)	-	-	-	32.2	-	-	.	.	.	.	.	SENP8 conf-2=-
CC(C)c1ccc(N=Nc2c(O)[nH]c(=O)[nH]c2=O)cc1	-	-	-	-	-	-	.	.	.	.	.
CCCCCn1c(N)c(C(=O)NCc2cccs2)c2nc3ccccc3nc21	-	-	.	.	79.6	84.1	-	-	-	-	-
COc1cc2c(cc1OC)C13CCN4CC5CCOC6CC(=O)N2C1C6C5CC43 (stereo not given)	.	.	-	-	.	.	.	.	.	.	.
O=C1NC(=O)C(CCc2ccncc2)(CCc2ccncc2)C(=O)N1Cc1ccccc1	-	-	-	-	-	-	.	.	.	.	.
NNCc1cccc(O)c1	-	56.4	-	-	81.4	72.5	-	-	55.1	51.8	73.0
CN1CCCC1c1ccc(=O)[nH]c1 (stereo not given)	.	.	-	-	.	.	.	.	.	.	.
CC(=O)O[C@@]12CO[C@@H]1C[C@H](O)[C@@]1(C)C(=O)[C@H](O)C3=C(C)[C@@H](O)C[C@@](O)([C@@H](OC(=O)c4ccccc4)C12)C3(C)C (stereo not given in full)	-	-	-	58.1	-	-	.	.	.	.	.	SENP8 conf-2=-
CC(C)[C@H](NC(=O)N1C[C@H]2C[C@@H](C1)c1cccc(=O)n1C2)C(=O)Nc1ccccc1F	-	-	-	47.1	-	-	.	.	.	.	.	SENP8 conf-2=-
COCCCNC(=O)Cn1cc(/C=C2\C(=O)NC(=O)N(c3ccccc3F)C2=O)c2ccccc21	-	-	-	-	-	-	.	.	.	.	.
CCCCn1c(N)c(C(=O)NCc2cccs2)c2nc3ccccc3nc21	-	-	-	-	87.8	93.0	-	-	-	-	-
Nc1nonc1C(=O)N/N=C/c1ccc([N+](=O)[O-])o1	-	-	-	-	-	-	.	.	.	.	.
FC(F)(F)c1ccc(CNCCc2ccc3c(c2)OCO3)cc1	-	-	-	-	-	-	.	.	.	.	.
Clc1cccc(Cl)c1CN1CCN(c2ccccc2)CC1	-	-	-	-	-	-	.	.	.	.	.
COCCNC(=O)Cn1cc(/C=C2\C(=O)NC(=O)N(c3ccccc3F)C2=O)c2ccccc21	-	-	-	-	-	-	.	.	.	.	.
